Measured values published in ChEMBL document CHEMBL1765070, “Structure-based design of potent and selective 3-phosphoinositide-dependent kinase-1 (PDK1) inhibitors” (J Med Chem, 2011).

What was measured:
[1] = biological target: T1, 3-phosphoinositide-dependent protein kinase 1 (Homo sapiens, UniProt O15530); experiment: Inhibition of PDK1
T1 sequence (O15530 whole entry): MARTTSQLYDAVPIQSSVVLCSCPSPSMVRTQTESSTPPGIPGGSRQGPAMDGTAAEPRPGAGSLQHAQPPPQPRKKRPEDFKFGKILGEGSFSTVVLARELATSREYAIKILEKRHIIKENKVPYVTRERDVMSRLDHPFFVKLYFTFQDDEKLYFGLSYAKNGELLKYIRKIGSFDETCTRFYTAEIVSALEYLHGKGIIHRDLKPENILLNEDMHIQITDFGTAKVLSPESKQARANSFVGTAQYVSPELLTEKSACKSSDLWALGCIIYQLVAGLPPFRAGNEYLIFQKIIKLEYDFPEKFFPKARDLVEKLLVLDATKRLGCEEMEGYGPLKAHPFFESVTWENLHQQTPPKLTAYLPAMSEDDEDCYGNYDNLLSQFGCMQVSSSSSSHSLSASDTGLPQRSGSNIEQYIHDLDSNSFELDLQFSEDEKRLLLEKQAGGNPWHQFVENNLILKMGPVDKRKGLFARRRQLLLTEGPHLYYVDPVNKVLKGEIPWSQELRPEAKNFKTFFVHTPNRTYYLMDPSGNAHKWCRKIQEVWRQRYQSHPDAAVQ

Aurora kinase A = biological target: T2, Aurora kinase A (Homo sapiens, UniProt O14965); experiment: Inhibition of aurora A
T2 sequence (O14965 whole entry): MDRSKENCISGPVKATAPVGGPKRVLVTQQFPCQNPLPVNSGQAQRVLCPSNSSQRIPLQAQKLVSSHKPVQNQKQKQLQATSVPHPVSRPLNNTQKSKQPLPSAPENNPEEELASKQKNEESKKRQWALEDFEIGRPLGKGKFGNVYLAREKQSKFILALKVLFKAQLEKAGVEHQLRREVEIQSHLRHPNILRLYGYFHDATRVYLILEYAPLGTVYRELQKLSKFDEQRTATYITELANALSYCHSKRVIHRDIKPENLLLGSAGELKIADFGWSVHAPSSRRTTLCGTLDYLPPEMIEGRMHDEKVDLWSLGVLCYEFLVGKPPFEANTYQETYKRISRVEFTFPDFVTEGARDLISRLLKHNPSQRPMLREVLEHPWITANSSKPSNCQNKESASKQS

Aurora kinase B = Aurora kinase B (Homo sapiens, UniProt Q96GD4); experiment: Inhibition of aurora B
TGF-beta receptor type-1 = biological target: T3, TGF-beta receptor type-1 (Homo sapiens, UniProt P36897); experiment: Inhibition of ALK5
T3 sequence (P36897 whole entry): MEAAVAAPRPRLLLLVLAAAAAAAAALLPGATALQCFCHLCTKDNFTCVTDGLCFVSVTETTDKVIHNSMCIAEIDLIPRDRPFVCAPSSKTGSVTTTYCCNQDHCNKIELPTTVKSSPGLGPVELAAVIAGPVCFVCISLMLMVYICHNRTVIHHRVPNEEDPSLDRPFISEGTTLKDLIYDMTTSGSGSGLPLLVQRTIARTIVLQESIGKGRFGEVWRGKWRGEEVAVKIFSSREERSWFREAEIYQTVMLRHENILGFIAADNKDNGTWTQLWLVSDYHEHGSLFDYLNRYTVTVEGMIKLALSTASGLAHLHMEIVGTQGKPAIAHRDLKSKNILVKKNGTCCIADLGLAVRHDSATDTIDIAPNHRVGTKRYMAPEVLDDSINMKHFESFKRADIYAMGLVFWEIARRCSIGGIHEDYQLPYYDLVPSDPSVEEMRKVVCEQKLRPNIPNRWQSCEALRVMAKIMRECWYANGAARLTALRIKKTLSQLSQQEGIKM

[2] = biological target: Rho-associated protein kinase 1 (Homo sapiens, UniProt Q13464); experiment: Inhibition of ROCK1
[3] = biological target: T1, 3-phosphoinositide-dependent protein kinase 1; experiment: Inhibition of PDK1-mediated AKT phosphorylation at Thr308 residue in human PC3 cells by ELISA; assay type: cell-based, PC-3
[4] = biological target: T1, 3-phosphoinositide-dependent protein kinase 1; experiment: Inhibition of PDK1-mediated RSK phosphorylation at Ser221 residue in human PC3 cells by ELISA; assay type: cell-based, PC-3
K562 = experiment: Antiproliferative activity against human K562 cells; assay type: functional, cell-based
OCI-AML2 = experiment: Antiproliferative activity against human OCI-AML2 cells; assay type: functional, cell-based
[5] = Antiproliferative activity against human OCI-AML3 cells; assay type: functional, cell-based; conditions: OCI-AML-3
HEL = experiment: Antiproliferative activity against human HEL 92.1.7 cells; assay type: functional, cell-based
[6] = Antiproliferative activity against human F-36P cells; assay type: functional, cell-based
[7] = biological target: Serine/threonine-protein kinase Sgk2 (Homo sapiens) (UniProt Q9HBY8); experiment: Inhibition of human SGK2 assessed as residual activity at 10 uM
[8] = biological target: 3-phosphoinositide-dependent protein kinase 1 (Homo sapiens) (UniProt O15530); experiment: Inhibition of human PDK1 assessed as residual activity at 10 uM
[9] = biological target: cAMP-dependent protein kinase catalytic subunit PRKX (Homo sapiens) (UniProt P51817); experiment: Inhibition of human PrKX assessed as residual activity at 10 uM
[10] = biological target: Ribosomal protein S6 kinase alpha-6 (Homo sapiens) (UniProt Q9UK32); experiment: Inhibition of human RSK4 assessed as residual activity at 10 uM
[11] = biological target: Serine/threonine-protein kinase Sgk1 (Homo sapiens) (UniProt O00141); experiment: Inhibition of human SGK assessed as residual activity at 10 uM
[12] = biological target: NUAK family SNF1-like kinase 1 (Homo sapiens) (UniProt O60285); experiment: Inhibition of human ARK5 assessed as residual activity at 10 uM
[13] = biological target: Rho-associated protein kinase 2 (Rattus norvegicus) (UniProt Q62868); experiment: Inhibition of rat ROCK2 assessed as residual activity at 10 uM
[14] = biological target: Death-associated protein kinase 3 (Homo sapiens) (UniProt O43293); experiment: Inhibition of human ZIPK assessed as residual activity at 10 uM
[15] = biological target: RAC-gamma serine/threonine-protein kinase (Homo sapiens) (UniProt Q9Y243); experiment: Inhibition of human PKBgamma assessed as residual activity at 10 uM
[16] = biological target: Serine/threonine-protein kinase 17A (Homo sapiens) (UniProt Q9UEE5); experiment: Inhibition of human DRAK1 assessed as residual activity at 10 uM
[17] = biological target: Rho-associated protein kinase 2 (Homo sapiens) (UniProt O75116); experiment: Inhibition of human ROCK2 assessed as residual activity at 10 uM
[18] = biological target: Ribosomal protein S6 kinase alpha-3 (Homo sapiens) (UniProt P51812); experiment: Inhibition of human RSK2 assessed as residual activity at 10 uM
[19] = biological target: Serine/threonine-protein kinase Chk2 (Homo sapiens) (UniProt O96017); experiment: Inhibition of human CHK2 assessed as residual activity at 10 uM
[20] = biological target: Serine/threonine-protein kinase BRSK1 (Homo sapiens) (UniProt Q8TDC3); experiment: Inhibition of human BRSK1 assessed as residual activity at 10 uM
[21] = biological target: Ribosomal protein S6 kinase alpha-1 (Rattus norvegicus) (UniProt Q63531); experiment: Inhibition of rat RSK1 assessed as residual activity at 10 uM
[22] = biological target: Serine/threonine-protein kinase NLK (Homo sapiens) (UniProt Q9UBE8); experiment: Inhibition of human NLK assessed as residual activity at 10 uM
[23] = test system: Hepatocyte growth factor receptor (Homo sapiens), P08581 [D1246H]; experiment: Inhibition of human MET D1246H mutant assessed as residual activity at 10 uM
[24] = biological target: Serine/threonine-protein kinase BRSK2 (Homo sapiens) (UniProt Q8IWQ3); experiment: Inhibition of human BRSK2 assessed as residual activity at 10 uM
[25] = biological target: Proto-oncogene tyrosine-protein kinase receptor Ret (Homo sapiens) (UniProt P07949); experiment: Inhibition of human RET assessed as residual activity at 10 uM
[26] = biological target: Ribosomal protein S6 kinase alpha-1 (Homo sapiens) (UniProt Q15418); experiment: Inhibition of human RSK1 assessed as residual activity at 10 uM
[27] = test system: Hepatocyte growth factor receptor (Homo sapiens), P08581 [Y1248H]; experiment: Inhibition of human MET Y1248H assessed as residual activity at 10 uM
[28] = biological target: RAC-alpha serine/threonine-protein kinase (Homo sapiens, UniProt P31749); experiment: Inhibition of AKT1
[29] = biological target: Mitogen-activated protein kinase kinase kinase 5 (Homo sapiens, UniProt Q99683); experiment: Inhibition of ASK1
[30] = biological target: Glycogen synthase kinase-3 beta (Homo sapiens, UniProt P49841); experiment: Inhibition of GSK3B
[31] = biological target: Inhibitor of nuclear factor kappa-B kinase subunit alpha (Homo sapiens, UniProt O15111); experiment: Inhibition of IKK1
[32] = biological target: Phosphatidylinositol 4,5-bisphosphate 3-kinase catalytic subunit gamma isoform (Homo sapiens, UniProt P48736); experiment: Inhibition of PI3Kgamma
[33] = biological target: Tyrosine-protein kinase SYK (Homo sapiens, UniProt P43405); experiment: Inhibition of SYK
[34] = biological target: Vascular endothelial growth factor receptor 2 (Homo sapiens, UniProt P35968); experiment: Inhibition of VEGFR2
[35] = AUC in SCID mouse xenografted with human OCI-AML-2 cells at 100 mg/kg, ip administered as a single dose by LC/MS/MS analysis; assay type: ADME, organism-based; design: dose 100 mg/kg, route intraperitoneal; conditions: in vivo
Method in brief: (§1)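 SCID mice with subcutaneous OCI-AML2 xenografts (~500-600 mm3) received a single 100 mg/kg ip dose in 1% DMSO, 20% PEG400, pH 4.2. hIGF-I was injected iv at 3 or 6 h, with blood and tumor taken 10 min after. Compound levels were measured by LC/MS/MS.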

[36] = Cmax in SCID mouse xenografted with human OCI-AML-2 cells at 100 mg/kg, ip administered as a single dose by LC/MS/MS analysis; assay type: ADME, organism-based; design: dose 100 mg/kg, route intraperitoneal; conditions: in vivo; method in brief: as §1
Mus musculus [37] = experiment: Inhibition of PDK1-mediated AKT phosphorylation at Thr308 residue in human OCI-AML-2 cells xenografted in SCID mouse at 100 mg/kg, ip after 6 hrs by LC/MS/MS analysis; conditions: OCI-AML2, ip, read-out: INH
Mus musculus [38] = experiment: Inhibition of PDK1-mediated AKT phosphorylation at Thr308 residue in human OCI-AML-2 cells xenografted in SCID mouse at 100 mg/kg, ip after 3 hrs by LC/MS/MS analysis; conditions: OCI-AML2, ip, read-out: INH
Mus musculus [39] = experiment: Inhibition of PDK1-mediated RSK phosphorylation at Ser221 residue in human OCI-AML-2 cells xenografted in SCID mouse at 100 mg/kg, ip after 3 hrs by LC/MS/MS analysis; conditions: OCI-AML2, ip, read-out: INH
Mus musculus [40] = experiment: Inhibition of PDK1-mediated RSK phosphorylation at Ser221 residue in human OCI-AML-2 cells xenografted in SCID mouse at 100 mg/kg, ip after 6 hrs by LC/MS/MS analysis; conditions: OCI-AML2, ip, read-out: INH
[41] = biological target: Ribosomal protein S6 kinase alpha-2 (Homo sapiens) (UniProt Q15349); experiment: Inhibition of human RSK3 assessed as residual activity at 10 uM
[42] = biological target: Protein kinase C zeta type (Homo sapiens) (UniProt Q05513); experiment: Inhibition of human PKCzeta assessed as residual activity at 10 uM

NUAK family SNF1-like kinase 1 (Homo sapiens), sequence (O60285 whole entry): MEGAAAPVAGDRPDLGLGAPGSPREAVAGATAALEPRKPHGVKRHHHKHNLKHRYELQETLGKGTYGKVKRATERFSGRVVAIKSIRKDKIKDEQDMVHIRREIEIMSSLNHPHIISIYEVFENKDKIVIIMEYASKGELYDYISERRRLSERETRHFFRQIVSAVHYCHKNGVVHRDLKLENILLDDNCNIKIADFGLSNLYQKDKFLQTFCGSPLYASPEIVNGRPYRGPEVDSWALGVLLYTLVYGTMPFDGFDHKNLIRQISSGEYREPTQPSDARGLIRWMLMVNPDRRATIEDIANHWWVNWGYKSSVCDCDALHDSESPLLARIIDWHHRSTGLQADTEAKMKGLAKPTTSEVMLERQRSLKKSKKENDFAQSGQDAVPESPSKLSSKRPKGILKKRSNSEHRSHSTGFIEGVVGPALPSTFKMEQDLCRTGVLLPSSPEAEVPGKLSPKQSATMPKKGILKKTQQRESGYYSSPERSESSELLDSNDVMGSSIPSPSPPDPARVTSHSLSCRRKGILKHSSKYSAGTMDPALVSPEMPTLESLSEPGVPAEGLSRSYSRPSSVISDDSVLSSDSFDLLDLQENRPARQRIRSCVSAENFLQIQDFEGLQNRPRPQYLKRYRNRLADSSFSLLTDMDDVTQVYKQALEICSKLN
Vascular endothelial growth factor receptor 2, sequence (P35968 whole entry): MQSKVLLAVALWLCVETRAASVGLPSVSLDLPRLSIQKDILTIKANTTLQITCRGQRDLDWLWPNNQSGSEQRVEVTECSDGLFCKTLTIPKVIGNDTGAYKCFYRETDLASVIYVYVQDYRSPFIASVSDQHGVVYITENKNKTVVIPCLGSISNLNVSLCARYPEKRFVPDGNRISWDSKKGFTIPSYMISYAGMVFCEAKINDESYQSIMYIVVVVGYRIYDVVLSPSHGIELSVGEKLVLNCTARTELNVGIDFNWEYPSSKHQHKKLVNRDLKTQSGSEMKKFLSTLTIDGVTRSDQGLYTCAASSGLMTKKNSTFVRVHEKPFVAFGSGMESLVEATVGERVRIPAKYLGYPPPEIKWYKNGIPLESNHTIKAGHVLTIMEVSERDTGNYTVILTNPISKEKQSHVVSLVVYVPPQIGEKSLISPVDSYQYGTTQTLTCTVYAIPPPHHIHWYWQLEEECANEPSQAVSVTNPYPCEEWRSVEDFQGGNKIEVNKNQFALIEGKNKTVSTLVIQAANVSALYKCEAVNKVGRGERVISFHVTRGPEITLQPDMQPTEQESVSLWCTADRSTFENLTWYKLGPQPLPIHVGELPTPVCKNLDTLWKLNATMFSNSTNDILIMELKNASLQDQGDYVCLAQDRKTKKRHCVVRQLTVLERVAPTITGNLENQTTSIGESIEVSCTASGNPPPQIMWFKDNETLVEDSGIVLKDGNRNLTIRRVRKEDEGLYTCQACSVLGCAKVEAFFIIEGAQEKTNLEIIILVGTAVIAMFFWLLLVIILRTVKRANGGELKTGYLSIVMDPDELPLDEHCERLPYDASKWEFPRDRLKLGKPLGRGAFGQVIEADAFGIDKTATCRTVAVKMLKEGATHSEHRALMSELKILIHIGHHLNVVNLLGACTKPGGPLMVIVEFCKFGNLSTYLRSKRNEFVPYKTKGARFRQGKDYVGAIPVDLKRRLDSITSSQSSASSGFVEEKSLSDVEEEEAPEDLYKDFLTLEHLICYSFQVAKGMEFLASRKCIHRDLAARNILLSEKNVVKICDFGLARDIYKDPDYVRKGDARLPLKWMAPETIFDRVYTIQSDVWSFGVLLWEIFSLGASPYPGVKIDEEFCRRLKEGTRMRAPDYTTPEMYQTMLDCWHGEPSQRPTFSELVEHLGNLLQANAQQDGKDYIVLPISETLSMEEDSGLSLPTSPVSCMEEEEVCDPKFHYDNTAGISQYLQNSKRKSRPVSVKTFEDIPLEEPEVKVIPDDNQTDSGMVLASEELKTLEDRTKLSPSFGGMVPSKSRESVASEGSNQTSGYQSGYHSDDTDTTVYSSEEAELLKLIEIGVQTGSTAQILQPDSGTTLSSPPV
Ribosomal protein S6 kinase alpha-1 (Rattus norvegicus), sequence (Q63531 whole entry): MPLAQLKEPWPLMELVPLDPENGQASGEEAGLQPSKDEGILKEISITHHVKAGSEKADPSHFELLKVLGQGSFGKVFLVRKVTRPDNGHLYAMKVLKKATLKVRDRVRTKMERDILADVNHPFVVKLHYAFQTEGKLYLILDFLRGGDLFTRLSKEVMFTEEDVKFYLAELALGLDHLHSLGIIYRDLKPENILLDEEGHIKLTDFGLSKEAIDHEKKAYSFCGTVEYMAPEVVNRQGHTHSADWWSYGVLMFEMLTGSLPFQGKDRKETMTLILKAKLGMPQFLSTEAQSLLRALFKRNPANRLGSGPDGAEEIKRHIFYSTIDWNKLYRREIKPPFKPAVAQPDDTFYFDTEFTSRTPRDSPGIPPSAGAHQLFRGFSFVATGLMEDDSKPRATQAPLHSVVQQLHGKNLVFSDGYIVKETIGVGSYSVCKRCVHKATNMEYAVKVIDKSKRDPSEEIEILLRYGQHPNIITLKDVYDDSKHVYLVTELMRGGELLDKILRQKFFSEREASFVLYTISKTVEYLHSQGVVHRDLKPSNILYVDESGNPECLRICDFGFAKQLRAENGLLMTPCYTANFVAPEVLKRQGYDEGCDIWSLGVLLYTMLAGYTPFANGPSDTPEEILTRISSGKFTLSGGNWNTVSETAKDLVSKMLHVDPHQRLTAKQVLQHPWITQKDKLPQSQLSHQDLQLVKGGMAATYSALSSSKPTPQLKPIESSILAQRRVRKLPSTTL
cAMP-dependent protein kinase catalytic subunit PRKX (Homo sapiens), sequence (P51817 whole entry): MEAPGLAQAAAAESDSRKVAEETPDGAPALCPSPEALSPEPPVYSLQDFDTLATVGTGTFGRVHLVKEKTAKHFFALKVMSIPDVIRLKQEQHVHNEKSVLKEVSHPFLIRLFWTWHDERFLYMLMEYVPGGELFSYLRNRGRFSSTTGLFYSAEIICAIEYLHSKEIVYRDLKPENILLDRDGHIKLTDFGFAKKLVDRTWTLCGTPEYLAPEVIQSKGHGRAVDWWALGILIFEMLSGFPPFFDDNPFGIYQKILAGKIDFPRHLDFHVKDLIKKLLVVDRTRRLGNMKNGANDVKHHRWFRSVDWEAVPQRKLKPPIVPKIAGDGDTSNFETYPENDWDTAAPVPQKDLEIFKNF
Death-associated protein kinase 3 (Homo sapiens), sequence (O43293 whole entry, looked up): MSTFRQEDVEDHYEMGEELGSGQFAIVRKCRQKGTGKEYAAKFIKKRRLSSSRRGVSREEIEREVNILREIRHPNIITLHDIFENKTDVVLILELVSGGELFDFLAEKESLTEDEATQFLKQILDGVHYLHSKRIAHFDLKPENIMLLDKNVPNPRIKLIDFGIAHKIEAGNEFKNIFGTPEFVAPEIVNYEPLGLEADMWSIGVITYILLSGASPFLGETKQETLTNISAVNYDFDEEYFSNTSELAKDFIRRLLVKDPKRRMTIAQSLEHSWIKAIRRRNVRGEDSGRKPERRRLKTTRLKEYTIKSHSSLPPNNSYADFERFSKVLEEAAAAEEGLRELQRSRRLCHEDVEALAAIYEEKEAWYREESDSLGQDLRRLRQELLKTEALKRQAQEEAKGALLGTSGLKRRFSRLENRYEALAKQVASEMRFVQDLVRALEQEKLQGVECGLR
Serine/threonine-protein kinase 17A (Homo sapiens), sequence (Q9UEE5 whole entry): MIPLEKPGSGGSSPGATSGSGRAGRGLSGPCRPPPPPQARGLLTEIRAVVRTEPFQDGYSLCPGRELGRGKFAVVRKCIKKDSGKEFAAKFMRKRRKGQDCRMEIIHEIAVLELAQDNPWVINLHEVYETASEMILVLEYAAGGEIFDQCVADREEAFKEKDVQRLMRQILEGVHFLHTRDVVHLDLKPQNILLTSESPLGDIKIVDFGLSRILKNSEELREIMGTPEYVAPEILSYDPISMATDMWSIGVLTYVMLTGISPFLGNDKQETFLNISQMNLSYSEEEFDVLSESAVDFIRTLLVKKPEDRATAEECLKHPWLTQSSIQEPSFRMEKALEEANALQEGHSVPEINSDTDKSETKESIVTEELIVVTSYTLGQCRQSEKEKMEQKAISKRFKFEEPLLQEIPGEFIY
Ribosomal protein S6 kinase alpha-6 (Homo sapiens), sequence (Q9UK32 whole entry): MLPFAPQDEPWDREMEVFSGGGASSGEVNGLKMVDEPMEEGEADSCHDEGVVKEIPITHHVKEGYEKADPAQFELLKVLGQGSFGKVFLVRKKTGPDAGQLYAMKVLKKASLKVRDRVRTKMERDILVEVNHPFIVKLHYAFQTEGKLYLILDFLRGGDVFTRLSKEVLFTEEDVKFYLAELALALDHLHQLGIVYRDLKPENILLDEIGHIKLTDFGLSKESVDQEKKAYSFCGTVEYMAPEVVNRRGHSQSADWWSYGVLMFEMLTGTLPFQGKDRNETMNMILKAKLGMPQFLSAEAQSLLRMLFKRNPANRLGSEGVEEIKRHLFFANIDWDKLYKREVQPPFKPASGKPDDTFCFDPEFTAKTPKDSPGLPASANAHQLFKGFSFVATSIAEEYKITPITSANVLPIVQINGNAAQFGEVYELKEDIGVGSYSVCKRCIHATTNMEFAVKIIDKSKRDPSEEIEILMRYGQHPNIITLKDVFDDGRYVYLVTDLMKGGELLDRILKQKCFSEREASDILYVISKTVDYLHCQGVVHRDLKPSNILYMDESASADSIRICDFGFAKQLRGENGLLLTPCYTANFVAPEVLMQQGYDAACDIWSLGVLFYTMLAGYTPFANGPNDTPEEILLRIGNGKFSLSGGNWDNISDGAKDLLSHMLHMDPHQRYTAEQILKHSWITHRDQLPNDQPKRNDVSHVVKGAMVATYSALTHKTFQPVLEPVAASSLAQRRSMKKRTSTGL

C[C@@H]1C[C@@H](N(C)C(=O)OC(C)(C)C)CN(c2cc(-c3ccc4c(N)n[nH]c4c3)nc(N)n2)C1
IC50 [1]: 0.794 nM | IC50 (Aurora kinase A): 126 nM | IC50 (Aurora kinase B): 251 nM | IC50 (TGF-beta receptor type-1; read-out: pIC50 (converted)): > 10000 nM | IC50 [2]: > 10000 nM | IC50 [3]: 9 nM | IC50 [4]: 19 nM | IC50 (K562): 17000 nM | IC50 (OCI-AML2): 380 nM | IC50 [5]: 240 nM | IC50 (HEL): 18000 nM | IC50 [6]: 190 nM

CNc1nc(-c2ccc3c(N)n[nH]c3c2)cc(N2C[C@@H](C(=O)NC3CCCCC3)CC[C@H]2C)n1
IC50 (TGF-beta receptor type-1; read-out: IC50): > 10000 nM | IC50 (TGF-beta receptor type-1; read-out: pIC50 (converted)): > 10000 nM | IC50 (K562): 18000 nM | IC50 (OCI-AML2): 350 nM | IC50 [5]: 520 nM | IC50 (HEL): > 30000 nM | IC50 [6]: 280 nM | Activity [7]: -2% | Activity [8]: 0% | Activity [9]: 4% | Activity [10]: 12% | Activity [11]: 13% | Activity [12]: 16% | Activity [13]: 17% | Activity [14]: 21% | Activity [15]: 22% | Activity [16]: 23% | Activity [17]: 26% | Activity [18]: 28% | Activity [19]: 29% | Activity [20]: 33% | Activity [21]: 34% | Activity [22]: 38% | Activity [23]: 43% | Activity [24]: 44% | Activity [25]: 46% | Activity [26]: 46% | Activity [27]: 49% | IC50 [28]: > 10000 nM | IC50 [29]: > 27500 nM | IC50 [30]: > 25100 nM | IC50 [31]: > 25100 nM | IC50 [32]: 25100 nM | IC50 [33]: > 25100 nM | IC50 [34]: > 10000 nM | AUC [35]: 31400 ng·h/mL | Cmax [36]: 4510 ng/mL | inhibition in vivo at 100 mg/kg (Mus musculus [37]): 29% | inhibition in vivo at 100 mg/kg (Mus musculus [38]): 58% | inhibition in vivo at 100 mg/kg (Mus musculus [39]): 57% | inhibition in vivo at 100 mg/kg (Mus musculus [40]): 71% | Activity [41]: 14% | Activity [42]: 29%
